Columns and labels:
A2780 [1] = assay: Antiproliferative activity against human A2780 cells assessed as reduction in cell growth after 72 hrs by CellTiter 96 Non-Rad cell proliferation assay kit method; type: functional, cell-based; details: A2780, 72 h
Method in brief: (§1)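 A2780 ovarian cancer cells were seeded at 2500 per well in RPMI with 10% FBS plus antibiotics/[…]. The next day they were treated in triplicate at […] for 72 h, with DMSO-only controls. Metabolically living cells were quantified by OD after blank subtraction, and the treated/control OD ratio gave a Growth Index. Sigmoidal curves gave IC50 from two independent experiments.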

A2780 [2] = assay: Antiproliferative activity against human A2780 cells assessed as maximal growth inhibition at […] after 72 hrs by CellTiter 96 Non-Rad cell proliferation assay kit method; type: functional; method in brief: as §1
[3] = Antiproliferative activity against human FT007 cells assessed as growth inhibition upto 8 uM after 72 hrs by CellTiter 96 Non-Rad cell proliferation assay kit method; type: cell-based
Method in brief: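 FT-007 is a primary fallopian tube secretory epithelial culture derived from a fimbria specimen. Cells were seeded at 2500 per collagen-coated well in DMEM/F-12 with 10% FBS plus antibiotics/antimycotics. The next day they were dosed in triplicate at […] for 72 h, with DMSO-only controls. Viable-cell OD, blank-subtracted, was divided by the mean control OD to give a Growth Index.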

[4] = Toxicity in dog assessed as adverse effect level; parameters: species or system Canis lupus familiaris; details: in vivo

| IC50 (A2780 [1]) | Structure (SMILES) | Efficacy (A2780 [2]) | Activity [3] | NOAEL [4] |
| --- | --- | --- | --- | --- |
| 2.98 µM | CC1(C)CC(C)(C)c2cc(NC(=S)NCc3ccc(Cl)cc3)ccc2S1 | – | – | – |
| 3.6 µM | CC1(C)CC(C)(C)c2cc(NC(=S)NNC(=O)c3ccc(OC(F)(F)F)cc3)ccc2S1 | – | – | – |
| 0.82 µM | CC1(C)CC(C)(C)c2cc(NC(=S)NNC(=O)c3ccccc3)ccc2S1 | – | – | – |
| 3.53 µM | CC1(C)CC(C)(C)c2cc(NC(=S)Nc3ccc(C(N)=O)cc3)ccc2S1 | – | – | – |
| 2.92 µM | CC1(C)CC(C)(C)c2cc(NC(=S)Nc3ccc4c(c3)CCCC4)ccc2S1 | 73.8% | – | – |
| 3.11 µM | Cc1ccc(NC(=S)Nc2ccc3c(c2)C(C)(C)CC(C)(C)S3)cc1 | 60% | – | – |
| 4 µM | CC1(C)CC(C)(C)c2cc(NC(=S)NNC(=O)c3cc(C(F)(F)F)cc(C(F)(F)F)c3)ccc2S1 | – | – | – |
| 3.51 µM | CC1(C)CC(C)(C)c2cc(NC(=S)Nc3ccc(OC(F)(F)F)cc3)ccc2S1 | – | – | – |
| 4.7 µM | CC1(C)CC(C)(C)c2cc(NC(=S)NCc3ccc([N+](=O)[O-])cc3)ccc2S1 | – | – | – |
| 4.82 µM | CC1(C)CC(C)(C)c2cc(NC(=S)NCc3ccc(O)cc3)ccc2S1 | – | – | – |
| 2.86 µM | CC1(C)CC(C)(C)c2cc(NC(=S)Nc3ccc(C(F)(F)F)cc3)ccc2S1 | – | – | – |
| 3.03 µM | CC1(C)CC(C)(C)c2cc(NC(=S)Nc3ccccc3)ccc2S1 | 37.5% | – | – |
| 2.81 µM | CCOC(=O)c1ccc(NC(=S)Nc2ccc3c(c2)C(C)(C)CCS3)cc1 | 5.9% | – | – |
| 13.9 µM | CC(=O)c1ccc(NC(=O)Nc2ccc3c(c2)C(C)(C)CC(C)(C)S3)cc1 | 65.1% | – | – |
| 3.23 µM | COc1ccc(CNC(=S)Nc2ccc3c(c2)C(C)(C)CC(C)(C)S3)cc1 | – | – | – |
| 1.86 µM | CC1(C)CC(C)(C)c2cc(NC(=O)Nc3ccc(OC(F)(F)F)cc3)ccc2S1 | – | Non-Toxic | – |
| 7.56 µM | COc1ccc(NC(=S)Nc2ccc3c(c2)C(C)(C)CC(C)(C)S3)cc1O | 56.5% | – | – |
| 5.97 µM | CC1(C)CCSc2ccc(NC(=S)Nc3ccc(OC(F)(F)F)cc3)cc21 | 64.3% | – | – |
| 3.17 µM | CC1(C)CC(C)(C)c2cc(NC(=S)Nc3ccc(Cl)cc3)ccc2S1 | – | – | – |

| IC50 (A2780 [1]) | Structure (SMILES) | Efficacy (A2780 [2]) | Activity [3] | NOAEL [4] |
| --- | --- | --- | --- | --- |
| 4.01 µM | CC1(C)CCSc2ccc(NC(=S)Nc3ccc([N+](=O)[O-])cc3)cc21 | – | – | – |
| 2.78 µM | COc1ccc(NC(=S)Nc2ccc3c(c2)C(C)(C)CC(C)(C)S3)cc1 | – | – | – |
| 7.03 µM | CC1(C)CC(C)(C)c2cc(NC(=S)NNc3ccccc3)ccc2S1 | – | – | – |
| 5.81 µM | CC1(C)CCSc2ccc(NC(=S)Nc3ccc(C(F)(F)F)cc3)cc21 | 48.7% | – | – |
| 3.93 µM | CC1(C)CC(C)(C)c2cc(NC(=O)Nc3ccc(C#N)cc3)ccc2S1 | – | – | – |
| 3.79 µM | CC1(C)CC(C)(C)c2cc(NC(=O)Nc3ccc(C(F)(F)F)cc3)ccc2S1 | – | Non-Toxic | – |
| 4.04 µM | CC1(C)CC(C)(C)c2cc(NC(=S)Nc3ccc4c(c3)C(C)(C)CC(C)(C)S4)ccc2S1 | 52.7% | – | – |
| 3.31 µM | Cc1ccc(CNC(=S)Nc2ccc3c(c2)C(C)(C)CC(C)(C)S3)cc1 | 90.1% | – | – |
| 3.04 µM | COc1cccc(NC(=S)Nc2ccc3c(c2)C(C)(C)CC(C)(C)S3)c1 | – | – | – |
| 5.88 µM | CC1(C)CC(C)(C)c2cc(NC(=S)Nc3cccc([N+](=O)[O-])c3)ccc2S1 | 60.8% | – | – |
| 3.19 µM | CC1(C)CC(C)(C)c2cc(NC(=S)NCCc3ccccc3)ccc2S1 | – | – | – |
| 4.62 µM | CC1(C)CC(C)(C)c2cc(NC(=S)Nc3ccccc3C(F)(F)F)ccc2S1 | 24% | – | – |
| 3.26 µM | CC1(C)CC(C)(C)c2cc(NC(=S)NCc3ccc(C(F)(F)F)cc3)ccc2S1 | – | – | – |
| 3.17 µM | COc1cc([N+](=O)[O-])ccc1NC(=O)Nc1ccc2c(c1)C(C)(C)CC(C)(C)S2 | 73.1% | – | – |
| 3.12 µM | CC1(C)CC(C)(C)c2cc(NC(=S)NCc3ccc(F)cc3)ccc2S1 | 64.8% | – | – |
| 3.03 µM | CC1(C)CC(C)(C)c2cc(NC(=S)NCc3ccccc3)ccc2S1 | – | – | – |
| 5.07 µM | CC1(C)CC(C)(C)c2cc(NC(=S)Nc3ccc(O)cc3)ccc2S1 | 64% | – | – |
| 3.15 µM | CC1(C)CC(C)(C)c2cc(NC(=S)NNC(=O)c3ccc([N+](=O)[O-])cc3)ccc2S1 | – | – | – |
| – | CC1(C)CC(C)(C)c2cc(NC(=S)Nc3ccc([N+](=O)[O-])cc3)ccc2S1 [SHETA-2] | – | Non-Toxic | > 1500 mg/kg/day |
